Bioassay records as filed in PubChem BioAssay.
Only some compounds are listed: those with a hit (about 2% of all), similar ones and a draw of the others.
TPT1 inhibitor: Candida albicans TPT1 enzyme inhibitors, primary screen, biochemical, fluorescence polarization; tRNA 2'-phosphotransferase TPT1 (Candida albicans SC5314); recombinant caTPT1, FP RNA substrate dephosphorylation; inhibition, % at 5 µM; 300,000 compounds, 0.81% hits;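 active means inhibition above the mean of all tested compounds plus 3 SD, set per screening campaign, cut at about 24% in these data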;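 further: plate controls were DMSO alone for no effect and ferristatin control at 100 nM for full effect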
ATG4B inh: ATG4B protease inhibitors, primary screen, biochemical, fluorescence, uHTS; inhibition, % at 8.33 µM; ATG4B cleavage of LC3-PLA2, NBD-HPC fluorescence, 1 h; 340,000 compounds, 0.51% hits; in the data active means inhibition above about 40%
Rpn11 inh: Rpn11 (PSMD14) deubiquitinase inhibitors, primary screen, biochemical, fluorescence polarization, uHTS. human 26S proteasome, Ub4-pepOG fluorescence polarization; 20S core pre-blocked with epoxomicin. inhibition, % at 20 µM. 360,000 compounds, 0.59% hits;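 active means inhibition at 20 µM, scaled to each plate's controls, above about 33%, limit read from the data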
Target sequence (O00487 whole entry, looked up): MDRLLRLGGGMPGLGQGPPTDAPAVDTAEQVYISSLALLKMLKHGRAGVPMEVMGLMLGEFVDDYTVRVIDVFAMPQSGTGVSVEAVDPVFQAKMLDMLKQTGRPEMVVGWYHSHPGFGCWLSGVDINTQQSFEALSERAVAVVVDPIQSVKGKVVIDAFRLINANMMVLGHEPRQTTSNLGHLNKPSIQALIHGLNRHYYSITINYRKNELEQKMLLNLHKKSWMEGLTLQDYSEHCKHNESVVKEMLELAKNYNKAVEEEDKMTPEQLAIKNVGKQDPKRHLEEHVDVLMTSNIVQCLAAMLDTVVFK
SENP1 inh: human SENP1 catalytic domain inhibitors, primary screen, biochemical, FRET, uHTS | recombinant SENP1 catalytic domain, CyPet-SUMO1-YPet FRET cleavage | inhibition, % at 10 µM | 360,000 compounds, 0.21% hits | AID 624204, 2012;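 active means inhibition at least 30% at 10 µM, raw YFP signal under a set limit, fluorescence ratio 0.5 to 1.5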;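 further: 0% = enzyme with DMSO and 100% = no enzyme wells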
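system = hSENP1 catalytic domain, recombinant | reagent = SFCypet-SUMO1-SFYpet substrate at 25 nM | doses = one dose per compound, 10 µM, 0.5% DMSO | incubation = enzyme reaction for 50 min at room temperature, dark | measured by = FRET, CFP and YFP emission | controls = no-enzyme low, enzyme-DMSO high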
CSN inh: inhibitors of CSN-mediated cullin deneddylation, primary screen, biochemical, fluorescence polarization, uHTS; AID 651999, 2013; 360,000 compounds, 0.38% hits; inhibition, % at 12.5 µM; Purified CSN, SCF-Nedd8-OG deneddylation;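 active means pattern-corrected inhibition above about 35%, with an unprinted fluorescence ratio check between 0.5 and 1.5, limit read from the data, passing the limit was not always enough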;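 further: 0% = enzyme with substrate and 100% = substrate without enzyme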
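Assay system: purified human Csn5 enzyme expressed in HEK293T cells; measure: % inhibition; also added: SCFSkp2-Nedd8OG substrate at 10 nM final; technique: fluorescence polarization; times: reaction 90 min, room temperature; medium: Tris buffer pH 7.5, NaCl, DTT, Tween-20, trehalose, ovalbumin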
HNF4A DNA FP: change in binding of human HNF4A to DNA, primary screen, biochemical, fluorescence polarization, FITC-DNA | Hepatocyte nuclear factor 4-alpha (Homo sapiens), P41235 | 1 h | activity change, % at 10 µM | 360,000 compounds, 0.3% hits; in the data active means activity change above about 30%, passing the limit was not always enough
ATG4B confirm: ATG4B protease inhibitors, retest, confirmation, biochemical, fluorescence, single concentration; shares compounds with ATG4B inh; ATG4B protease fluorescent substrate cleavage assay; 320 compounds, 92% hits; inhibition, % at 8.33 µM; in the data active means inhibition above about 39%
PLA2 counter: PLA2 enzyme inhibition, counter-screen for ATG4B inhibitor project, biochemical, single concentration, uHTS hits. inhibition, % at 8.33 µM. 1,600 compounds, 66% hits. purified PLA2, NBD-C6-HPC fluorescence, 45 min. shares compounds with ATG4B inh; in the data active means inhibition above about 50%
Target sequence (P04054 whole entry, looked up): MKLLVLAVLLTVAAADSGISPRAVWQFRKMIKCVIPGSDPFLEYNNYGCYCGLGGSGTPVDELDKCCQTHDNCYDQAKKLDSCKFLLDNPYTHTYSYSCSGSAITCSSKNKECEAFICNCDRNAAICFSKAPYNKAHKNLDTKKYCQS
Starred values were filed as active, the others as inactive.

For CCCn1cc(SCC(=O)NC2CCCC2)c2ccccc21 the results were TPT1 inhibitor -1, ATG4B inh 6, Rpn11 inh 0, SENP1 inh 2, CSN inh -3 and HNF4A DNA FP -4.
`CCC(NC(=O)CNC(=O)c1ccc2c(c1)OCO2)c1ccc(Br)cc1` (stereo not given) gave ATG4B inh -11, Rpn11 inh 3, SENP1 inh 0, CSN inh 0 and HNF4A DNA FP -1.
Screening S=C(NCCCCc1ccccc1)NCc1ccccc1 returned ATG4B inh 63*, Rpn11 inh 4, SENP1 inh 0, CSN inh -5, HNF4A DNA FP 0 and PLA2 counter 70*.
Screening COc1ccc(/C=N/n2cncn2)cc1Cn1cc([N+](=O)[O-])cn1 returned TPT1 inhibitor -1, ATG4B inh -7, Rpn11 inh -1, SENP1 inh 4, CSN inh -3 and HNF4A DNA FP 1.
Screening O=c1cc(O)cc2n1CCC2 returned Rpn11 inh 2, SENP1 inh 0, CSN inh -2 and HNF4A DNA FP -1.
`FC(F)(F)c1cccc(NC(=S)NNC(=S)NCc2ccccc2)c1` gave TPT1 inhibitor 0, ATG4B inh 42*, Rpn11 inh 6, SENP1 inh -1, CSN inh 1, HNF4A DNA FP -6 and PLA2 counter 50.
Cc1cccc(C)c1NC(=O)CNC(=O)C(C)N1CCN(c2cccc(Cl)c2)CC1 (stereo not given) was read as ATG4B inh 3, Rpn11 inh 1, SENP1 inh 1, CSN inh 2 and HNF4A DNA FP 2.
`CCOc1cc(/C=C(\C(=O)O)c2ccc(S(=O)(=O)N3CCCC3)s2)ccc1OC` gave ATG4B inh 5, Rpn11 inh -16, SENP1 inh -49, CSN inh -1 and HNF4A DNA FP -8.
`CN1CCSc2ccc(C(=O)NCc3cccc(Br)c3)cc21` gave TPT1 inhibitor 0, ATG4B inh 41*, Rpn11 inh -2, SENP1 inh -5, CSN inh 4, HNF4A DNA FP 6 and PLA2 counter 57*.
`Cc1ccc(C)c(NC(=S)/C(=C(\[O-])c2ccc(OC(F)F)cc2)[n+]2ccccc2)c1` gave TPT1 inhibitor 1, ATG4B inh 3, Rpn11 inh 11, SENP1 inh -5, CSN inh -5 and HNF4A DNA FP -2.
`Brc1ccc(-c2nnc3n2C2(CCCC2)Cc2ccccc2-3)o1` gave TPT1 inhibitor -1, ATG4B inh 52*, Rpn11 inh 4, SENP1 inh 0, CSN inh 1, HNF4A DNA FP 2 and PLA2 counter 63*.
Screening CN(C)c1cccc2c(S(=O)(=O)N3CCCC3)cccc12 returned TPT1 inhibitor -2, ATG4B inh 0, Rpn11 inh -8, SENP1 inh 24, CSN inh 0 and HNF4A DNA FP 1.
C[C@H](CO)N1C[C@H](C)[C@@H](CN(C)S(=O)(=O)c2ccc(F)cc2)Oc2c(NC(=O)c3ccncc3)cccc2C1=O was read as ATG4B inh -2, Rpn11 inh -6, SENP1 inh -2, CSN inh 0 and HNF4A DNA FP 3.
For COc1ccccc1NS(=O)(=O)c1cccc(N=C2N=C(N)c3ccccc32)c1 the results were TPT1 inhibitor 2, ATG4B inh 54*, Rpn11 inh 5, SENP1 inh 3, CSN inh 0, HNF4A DNA FP 4 and PLA2 counter 57*.
`S=C(NCc1ccccc1)Nc1ccc(Oc2ccccc2)cc1` gave TPT1 inhibitor 0, ATG4B inh 57*, Rpn11 inh 0, SENP1 inh -1, CSN inh 1, HNF4A DNA FP -3 and PLA2 counter 67*.
Screening CC(OC(=O)CSc1ccccc1)C(=O)NC1CCCCC1C (stereo not given) returned ATG4B inh 2, Rpn11 inh -6, SENP1 inh 5, CSN inh 0 and HNF4A DNA FP -4.
Screening O=C(Cn1cc(C(=O)C2CC2)c2ccccc21)NCc1ccc2c(c1)OCO2 returned TPT1 inhibitor 1, ATG4B inh -7, Rpn11 inh 1, SENP1 inh -2, CSN inh 0 and HNF4A DNA FP 1.
`O=C(NCCC1=CCCCC1)Nc1ccc2nsnc2c1` gave TPT1 inhibitor -5, ATG4B inh 46*, Rpn11 inh -3, SENP1 inh -59, CSN inh 2, HNF4A DNA FP -1 and PLA2 counter 50.
`O=C(C[C@H]1C[C@H](C(=O)N2CCOCC2)[C@@]2(CCC3CCCC3)c3[nH]c4cc(-c5ccco5)ccc4c3CCN2C1=O)NCCN1CCOCC1` gave ATG4B inh -6, Rpn11 inh 17, SENP1 inh -29, CSN inh 11 and HNF4A DNA FP 7.
`CCn1c(SCc2ccccc2Cl)nc2nc3c(cc2c1=O)CCCC3` gave ATG4B inh 40*, Rpn11 inh 10, SENP1 inh -5, CSN inh 1, HNF4A DNA FP 1, ATG4B confirm 66* and PLA2 counter 27.
Screening CC(C)N(Cc1ccccc1)C(=O)C1CCN(c2ncnc3c2nc2n3CCCCC2)CC1 returned TPT1 inhibitor -2, ATG4B inh 72*, Rpn11 inh -2, SENP1 inh 1, CSN inh -2, HNF4A DNA FP -1 and PLA2 counter 76*.
